Laboratory results published in paper PMC7557949 (ACS Omega, 2020).
Converted amounts (≈) assume the structure as drawn.

Experiments:
[1] = Cytotoxicity test on BGM cell line; type: cell-based; details: African green monkey, uninfected BGM cells
Method in brief: (§1)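 Test compound was dissolved at 50 mg/mL in DMSO and decontaminated with 100× antimycotic–antibiotic mix. Cells were seeded at 2 × 10^5 cells/mL and grown 24 h at 37 °C, 5% CO2, to monolayers. Bi-fold dilutions in DMEM were applied for 72 h. Read by daily microscopy for morphology and by trypan blue (0.4%) viable counts. CC50 taken as the concentration giving 50% of untreated-cell OD492.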

[2] = Cytotoxicity test on Vero cell line; type: cell-based; details: African green monkey, uninfected Vero cells
Method in brief: as §1

[3] = test system: E. coli (ATCC:3008); assay: Agar well diffusion, inhibition zone; type: cell-based, Escherichia coli; details: 15 mg/mL, 100 μL per well; mm ± SD
Method in brief: (§2)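 Agar well diffusion. Saline inoculum adjusted to McFarland 0.5 ([…]), i.e. OD 0.13 at 625 nm, and swabbed over dried agar. After 15 min drying, 6 mm wells received 100 μL of test compound at 15 mg/mL. Plates incubated at 37 °C; bacterial zones read in mm after 24 h incubation […]. Triplicate, reported as mm ± SD. Gentamicin and ampicillin served as reference drugs.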

[4] = test system: herpes simplex virus type 1 (HSV-1); assay: Plaque assay, antiviral activity against HSV-1; type: cell-based; details: Human alphaherpesvirus 1, Vero
[5] = test system: C. albicans (ATCC:10231); assay: Agar well diffusion, inhibition zone; type: cell-based, Candida albicans; details: 15 mg/mL, 100 μL per well; mm ± SD
Method in brief: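 Fungal plates were poured and agar dried 15 min. 6 mm wells were cut with a sterile borer and filled with 100 μL test compound solution at 15 mg/mL. Inhibition zone diameter (mm) was read after 48 h incubation. Triplicate, reported as mm ± SD.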

[6] = test system: P. aeruginosa (ATCC:27853); assay: Agar well diffusion, inhibition zone; type: cell-based, Pseudomonas aeruginosa; details: 15 mg/mL, 100 μL per well; mm ± SD
Method in brief: as §2

[7] = test system: adenovirus type 7 (HAdV7); assay: Plaque assay, antiviral activity against adenovirus type 7; type: cell-based; details: nontoxic dose of compound; average of three independent measurements
Method in brief: (§3)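 Plaque reduction. Nontoxic dilutions of test compound were mixed 1:1 with virus at 1 × 105, 1 × 106 or 1 × 107, for 0.5 h at 37 °C. 10-fold dilutions went onto BGM (CBV4), FRHK4 (HAV HM 175) or Hep-2 (adenovirus 7), with 1 h adsorption at 37 °C. Overlay was 2× DMEM plus 1% agarose. Cells were formalin-fixed and crystal violet-stained, and plaques counted. Triplicate. IC50 is the half-maximal plaque-reduction concentration.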

[8] = test system: S. mutans (ATCC:25175); assay: Agar well diffusion, inhibition zone; type: cell-based; details: for zone of inhibition at 15000 µg/mL: Streptococcus mutans, 24 h, read-out: diameter of the IZ, S. mutans (ATCC:25175)
Method in brief: as §2

[9] = target: Hsp90α (Homo sapiens, UniProt P07900); assay: Hsp90α; type: biochemical; details: for inhibition at 0.1 µg/mL: read-out: percentage inhibition of Hsp90α at 0.1 (μg/mL); for inhibition at 1 µg/mL: read-out: percentage inhibition of Hsp90α at 1 (μg/mL); for inhibition at 10 µg/mL: read-out: percentage inhibition of Hsp90α at 10 (μg/mL); for inhibition at 100 µg/mL: read-out: percentage inhibition of Hsp90α at 100 (μg/mL)
Method in brief: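 AlphaScreen kit assay for Hsp90α C-terminal binding to PPID. Hsp90α was diluted to 1.5 ng/μL in assay buffer and premixed with test compound. The reaction was started with PPID diluted to 10 ng/μL and run 30 min at room temperature. Glutathione acceptor beads were added for 30 min, then streptavidin donor beads for 1 h, and Alpha counts read. Triplicate; percent inhibition calculated against control.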

[10] = test system: ED-43/SG-Feo (VYG) replicon of hepatitis C virus genotype 4a (HCVcc); assay: Antiviral bioassay against ED-43/SG-Feo; type: cell-based; details: nontoxic dose of compound; average of three independent measurements
Method in brief: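 Huh 7.5 cells carrying the ED-43/SG-Feo (VYG) HCV genotype 4a subgenomic replicon were treated with the nontoxic dose of test compound. Replicon RNA copies were quantified by TaqMan qRT-PCR, and the result was expressed as percent reduction.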

[11] = test system: S. aureus (ATCC:6538); assay: Agar well diffusion, inhibition zone; type: cell-based, Staphylococcus aureus; details: for zone of inhibition at 15000 µg/mL: Staphylococcus aureus, 24 h, read-out: diameter of the IZ, S. aureus (ATCC:6538)
Method in brief: as §2

[12] = test system: K. pneumonia (ATCC:4415); assay: Agar well diffusion, inhibition zone; type: cell-based, Klebsiella pneumonia; details: 15 mg/mL, 100 μL per well; mm ± SD
Method in brief: as §2

[13] = Cytotoxicity test on FRHK-4 cell line; type: cell-based; details: rhesus monkey, uninfected FRHK-4 cells
Method in brief: as §1

[14] = test system: hepatitis A virus HM 175 (HAV HM 175); assay: Plaque assay, antiviral activity against HAV HM 175; type: cell-based
Method in brief: as §3

[15] = test system: E. coli (ATCC:3008); assay: MIC, twofold serial dilution in agar; type: cell-based; details: Escherichia coli, read-out: MIC, E. coli (ATCC:3008)
[16] = target: T1, dihydrofolate reductase (DHFR) (Homo sapiens, UniProt P00374); assay: DHFR inhibitor screening assay; type: biochemical; details: for IC50: IC50 on the DHFR, average of three measurements; for inhibition at 0.01 µg/mL: read-out: percent inhibition of DHFR at 0.01 (μg/mL); for inhibition at 0.1 µg/mL: read-out: percent inhibition of DHFR at 0.1 (μg/mL); for inhibition at 1 µg/mL: read-out: percent inhibition of DHFR at 1 (μg/mL); for inhibition at 10 µg/mL: read-out: percent inhibition of DHFR at 10 (μg/mL)
T1 sequence (P00374 1-187): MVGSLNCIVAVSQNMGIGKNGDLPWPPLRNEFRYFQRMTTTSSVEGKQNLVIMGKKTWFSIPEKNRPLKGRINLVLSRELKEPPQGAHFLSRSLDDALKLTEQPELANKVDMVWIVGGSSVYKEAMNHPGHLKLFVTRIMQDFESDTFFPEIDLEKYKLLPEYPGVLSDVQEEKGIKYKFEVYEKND

[17] = test system: K. pneumonia (ATCC:4415); assay: MIC, twofold serial dilution in agar; type: cell-based; details: Klebsiella pneumoniae, read-out: MIC, K. pneumonia (ATCC:4415)
[18] = test system: P. aeruginosa (ATCC:27853); assay: MIC, twofold serial dilution in agar; type: cell-based; details: Pseudomonas aeruginosa, read-out: MIC, P. aeruginosa (ATCC:27853)
[19] = test system: C. albicans (ATCC:10231); assay: MIC, twofold serial dilution in agar; type: cell-based, Candida albicans
Method in brief: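 Test compound and reference drugs (ampicillin, gentamicin, nystatin) were made as 1000 μg/mL DMSO stocks, then diluted twofold to 500, 250, 125, 62.5 and 31.25 μg/mL. Dilutions were mixed into sterile nutrient agar, and a defined microbial inoculum was applied to the agar surface. Plates incubated at 37 °C in a humid chamber.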

[20] = test system: S. mutans (ATCC:25175); assay: MIC, twofold serial dilution in agar; type: cell-based; details: Streptococcus mutans, read-out: MIC, S. mutans (ATCC:25175)
[21] = test system: S. aureus (ATCC:6538); assay: MIC, twofold serial dilution in agar; type: cell-based; details: Staphylococcus aureus, read-out: MIC, S. aureus (ATCC:6538)
[22] = 15 mg/mL, 100 μL per well, mm ± SD

Hsp90α, sequence (P07900 535-732 limits assumed): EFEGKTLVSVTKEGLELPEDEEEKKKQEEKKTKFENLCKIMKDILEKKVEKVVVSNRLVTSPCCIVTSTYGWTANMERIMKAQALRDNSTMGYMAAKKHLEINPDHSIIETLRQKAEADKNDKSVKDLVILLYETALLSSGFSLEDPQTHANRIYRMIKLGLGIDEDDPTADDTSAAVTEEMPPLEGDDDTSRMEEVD

MIC [15] [µg/mL]	Structure (SMILES)	CC50 at 72 h [1] [µg/mL]	CC50 at 72 h [2] [µg/mL]	diameter of the IZ, E. coli (ATCC:3008) [3]	IC50 [4] [µg/mL]	diameter of the IZ, C. albicans (ATCC:10231) [5]	diameter of the IZ, P. aeruginosa (ATCC:27853) [6]	mean % of reduction, adenovirus type 7 [7] [%]	inhibition at 0.1 µg/mL [9] [%]	inhibition at 1 µg/mL [9] [%]	inhibition at 10 µg/mL [9] [%]	inhibition at 100 µg/mL [9] [%]	mean % of reduction, HCVcc genotype 4 [10] [%]	IC50 [16] [µM]	inhibition at 0.01 µg/mL [16] [%]	inhibition at 0.1 µg/mL [16] [%]	inhibition at 1 µg/mL [16] [%]	inhibition at 10 µg/mL [16] [%]	zone of inhibition at 15000 µg/mL [8] [mm]	zone of inhibition at 15000 µg/mL [11] [mm]	also measured
	CCOC(=O)c1cc(C#N)c(=O)n(NS(=O)(=O)c2ccccc2)c1N [15c, Ethyl 2-Amino-5-cyano-6-oxo-1-(phenylsulfonamido)-1,6-dihydropyridine-3-carboxylate]	260 (≈ 718 µM)	250 (≈ 690 µM)	no activity	90 (≈ 248 µM)	no activity	no activity	36.7 ± 0.30	8.42	26.1	48.7	72.7	20.0 ± 0.15								diameter of the IZ, S. mutans (ATCC:25175) [8, 22]: no activity; diameter of the IZ, S. aureus (ATCC:6538) [11, 22]: no activity; diameter of the IZ, K. pneumonia (ATCC:4415) [12]: no activity; CC50 at 72 h [13]: 260 µg/mL (≈ 718 µM); IC50 ([14]; Hepatovirus A, FRhK-4): 88 µg/mL (≈ 243 µM)
31.2 (≈ 65.4 µM)	CNC(C)C1CCC(N)C(OC2C(N)CC(N)C(OC3OCC(C)(O)C(NC)C3O)C2O)O1 (stereo not shown) [gentamicin]			25.0 ± 0.1 mm			35.0 ± 0.1 mm														MIC [17]: 62.5 µg/mL (≈ 131 µM); MIC [18]: 125 µg/mL (≈ 262 µM)
	C[C@@H]1[C@H](O)[C@@H](C)/C=C/C=C/CC/C=C/C=C/C=C/C=C/C(O[C@H]2O[C@H](C)[C@@H](O)[C@H](N)[C@@H]2O)CC2O[C@](O)(CC(O)C(O)CCC(O)CC(O)CC(O)CC(=O)O[C@H]1C)CC(O)C2C(=O)O (stereo partly shown) [nystatin, reference compound]					28.0 ± 0.2 mm															MIC, C. albicans (ATCC:10231) [19]: 31.25 µg/mL (≈ 33.7 µM)
250 (≈ 999 µM)	Nc1ccc(S(=O)(=O)Nc2ncccn2)cc1 [sulfadiazine, reference compound]			19.8 ± 0.4 mm		no activity	24.0 ± 1.4 mm							0.803	28.7	46.8	60.2	76.7	16.3 ± 1.1	31.3 ± 2.1	MIC [17]: 250 µg/mL (≈ 999 µM); MIC [18]: 250 µg/mL (≈ 999 µM); MIC [20]: 125 µg/mL (≈ 499 µM); MIC [21]: 500 µg/mL (≈ 2000 µM)

Structure (SMILES)	MIC [15] [µg/mL]	CC50 at 72 h [1] [µg/mL]	CC50 at 72 h [2] [µg/mL]	diameter of the IZ, E. coli (ATCC:3008) [3]	IC50 [4] [µg/mL]	diameter of the IZ, C. albicans (ATCC:10231) [5]	diameter of the IZ, P. aeruginosa (ATCC:27853) [6]	mean % of reduction, adenovirus type 7 [7] [%]	inhibition at 0.1 µg/mL [9] [%]	inhibition at 1 µg/mL [9] [%]	inhibition at 10 µg/mL [9] [%]	inhibition at 100 µg/mL [9] [%]	mean % of reduction, HCVcc genotype 4 [10] [%]	IC50 [16] [µM]	inhibition at 0.01 µg/mL [16] [%]	inhibition at 0.1 µg/mL [16] [%]	inhibition at 1 µg/mL [16] [%]	inhibition at 10 µg/mL [16] [%]	zone of inhibition at 15000 µg/mL [8] [mm]	zone of inhibition at 15000 µg/mL [11] [mm]	also measured
CCOC(=O)c1cc(C#N)c(=O)n(NS(=O)(=O)c2ccc(C)cc2)c1N [15d, Ethyl 2-Amino-5-cyano-1-(4-methylphenylsulfonamido)-6-oxo-1,6-dihydropyridine-3-carboxylate]	1000 (≈ 2660 µM)	240 (≈ 638 µM)	220 (≈ 584 µM)	19.6 ± 1.5 mm	90 (≈ 239 µM)			30.0 ± 0.10	10.5	25.9	57.4	89.9	20.0 ± 0.20	12.4	11.1	20.7	39.9	56.1	9 ± 1	11.3 ± 1.1	mean % of reduction, HAV HM 175 ([14]; nontoxic dose of compound, average of three independent measurements): 36.7 ± 0.25%
